GPR7 antagonist = GPR7 receptor antagonists, primary screen, cell-based, fluorescence, single concentration; GPR7-expressing cells, fluorescence antagonist assay; inhibition, % at 4.4 µM; 1.1% of 290,000 active; AID 1861, 2009; in the data active means inhibition above about 16%, passing the limit was not always enough;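 further: cells stimulated with the agonist NPW; 0% = agonist with vehicle and 100% = vehicle without agonist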
Target sequence (P48145 whole entry, looked up): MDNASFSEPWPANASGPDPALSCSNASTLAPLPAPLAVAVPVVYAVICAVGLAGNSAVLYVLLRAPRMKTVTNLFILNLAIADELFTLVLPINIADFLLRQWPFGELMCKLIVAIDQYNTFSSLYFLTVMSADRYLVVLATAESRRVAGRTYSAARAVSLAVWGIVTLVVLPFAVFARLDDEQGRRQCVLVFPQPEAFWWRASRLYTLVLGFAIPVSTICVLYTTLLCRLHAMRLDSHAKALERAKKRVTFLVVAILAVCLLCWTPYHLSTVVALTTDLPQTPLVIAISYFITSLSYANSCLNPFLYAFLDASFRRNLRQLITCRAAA
GalR3 antagonist = GalR3 antagonists in HEK293 cells, primary screen, cell-based, fluorescence readout; AID 651719, 2012; Galanin receptor type 3 (Homo sapiens), O60755; HEK293 GalR3-CNG cAMP membrane potential fluorescence; galR3 body fused to GalR1 C-terminus; 0.44% of 360,000 active; inhibition, % at 3 µM;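 active means inhibition above the screen-wide average plus 3 SD, cut at about 13% in these data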;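 further: forskolin and galanin both at EC90 stimulate the cells; cAMP rise reported by CNG channel membrane potential dye signal; 0% = forskolin plus galanin with DMSO and 100% = forskolin alone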
CHO parental Ca = ATP-evoked calcium signal inhibitors, parental CHO, primary screen, counter-screen for OX1R antagonist project, cell-based, fluorescence, Fluo-8 calcium dye; 0.63% of 330,000 active; parental CHO-K1, ATP-induced calcium, Fluo-8 fluorescence; inhibition, % at 5.6 µM;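 active means inhibition above that plate's mean sample inhibition plus 3 SD, cut at about 26% in these data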;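 further: 0% = ATP-challenged DMSO wells and 100% = DMSO wells without ATP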
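test system = CHO parental line | reagent = ATP stimulus | measured by = intracellular calcium via Fluo-8 no-wash fluorescent dye | control set = ATP and no-ATP DMSO wells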
OX1R antag-1 = OX1R (HCRTR1) antagonists, primary screen, fluorescence, CHO/OX1R cells, Fluo-8 calcium, orexin A. Fluo-8 calcium fluorescence. inhibition, % at 5 µM. 0.43% of 330,000 active;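 active means inhibition above its plate's threshold, mean inhibition of all tested compounds on the plate plus 3 SD, cut at about 37% in these data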;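 further: 0% = orexin A challenge wells and 100% = SB-334867-A antagonist wells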
OX1R antag-2 = antagonists of human orexin 1 receptor (OX1R). OX1R-expressing cells, FRET antagonist read-out. 1.8% of 330,000 active. AID 485270, 2010. Orexin/Hypocretin receptor type 1 (Homo sapiens), O43613. inhibition, % at 6.6 µM; in the data active means inhibition mostly above about 38%, no sharp cut-off; inactive means mostly below about 40%;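 further: 0% = agonist challenge alone and 100% = reference antagonist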
OX1R Fluo8 conf = OX1R (HCRTR1) antagonists, confirmation, fluorescence, CHO/OX1R cells, Fluo-8 calcium, orexin A | 38% of 1,100 active | shares compounds with OX1R antag-1 | orexin A calcium Fluo-8 fluorescence | inhibition, % at 5 µM; in the data active means inhibition above about 29%;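 further: 0% = agonist challenge alone and 100% = reference antagonist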
CHO Ca counter = ATP-evoked calcium inhibition in parental CHO, counter-screen for OX1R antagonist project, cell-based, fluorescence, CHO-K1, triplicate. inhibition, % at 5.6 µM. shares compounds with OX1R antag-1. 9.3% of 1,100 active. ATP-induced calcium, Fluo-8 fluorescence;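 active means inhibition above a per-plate limit, the mean inhibition of that plate's test compounds plus 3 SD, cut at about 25% in these data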;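 further: 0% = ATP challenge with DMSO and 100% = DMSO without ATP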
OX1R HTRF conf = OX1R (HCRTR1) antagonists, confirmation, cell-based, HTRF | shares compounds with OX1R antag-2 | 49% of 1,800 active | inhibition, % at 6.6 µM | OX1R-expressing cells, HTRF antagonist assay; in the data active means inhibition above about 55%;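 further: CHO cells expressing OX1R stimulated with orexin A at about EC80; 0% = agonist challenge alone and 100% = reference antagonist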
CHO-K1 HTRF cnt = signal inhibition in parental CHO-K1 cells, counter-screen for OX1R antagonist project, cell-based, HTRF | shares compounds with OX1R antag-2 | HTRF counterscreen | inhibition, % at 6.6 µM | 48% of 1,800 active | AID 493232, 2011; in the data active means inhibition above about 17%;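 further: 0% = agonist challenge with vehicle and 100% = vehicle alone without agonist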
An asterisk follows results filed as active; nt = not tested or not shown. Shown are actives, neighbours in structure and some others; about 3.1% of the full set was active somewhere.

SMILES	GPR7 antagonist	GalR3 antagonist	CHO parental Ca	OX1R antag-1	OX1R antag-2	OX1R Fluo8 conf	CHO Ca counter	OX1R HTRF conf	CHO-K1 HTRF cnt
CN(/N=C/c1cc([N+](=O)[O-])ccc1O)c1ccccc1	6	-4	-17	50*	73*	48*	-14	93*	-4
O=C(Nc1cccc(Cl)c1)c1ccc(F)c(S(=O)(=O)NCc2ccc3c(c2)OCO3)c1	0	1	-6	59*	83*	48*	-1	76*	-6
Cc1nc(N2CCOCC2)c2c(C)c(C(=O)Nc3ccccc3Cl)sc2n1	-7	2	-14	-14	8	nt	nt	nt	nt
Cc1nc2ccc(NC(=O)c3oc4ccc(F)cc4c3C)cc2s1	nt	nt	-9	72*	100*	59*	-11	93*	13
COc1ccc(N2CCn3c2nc2c3c(=O)n(CCc3ccccc3)c(=O)n2C)c(OC)c1	-3	nt	nt	nt	nt	nt	nt	nt	nt
COc1ccc(NCc2cc3ccccc3[nH]c2=O)cc1	-13	-3	-3	-19	68	nt	nt	nt	nt
O=C(c1ccncc1)c1ccc(N2CCN(C3CC(=O)N(Cc4ccccc4)C3=O)CC2)cc1 (stereo not drawn)	3	-3	21	33	71*	-1	0	20	1
CC(=O)Nc1ccc(C(=O)N2CCOCC2c2cc(C(=O)NCc3ccccc3)no2)cc1 (stereo not drawn)	nt	-2	nt	nt	nt	nt	nt	nt	nt
CCn1c2ccccc2c2cc(NC(=O)CSc3nnc(-c4cccc(OC)c4)n3N)ccc21	-11	-5	-18	47*	93*	47*	-15	91*	12
COC(=O)c1ccccc1NC(=O)c1sc(=S)n(C)c1N	-2	-1	18	78*	93*	97*	-11	94*	1
COc1ccc(C(=O)NNC(=O)C(=O)Nc2cccc3ccccc23)cc1	-5	-1	7	26	2	-1	-5	nt	nt
Cc1cc(NCc2ccccc2)nc(N2CCOCC2)n1	2	-5	-5	-9	15	nt	nt	nt	nt
Cn1c(CNc2nc(-c3ccccc3)cs2)nnc1SCC(=O)N1CCc2ccccc21	-6	-1	-14	47*	80*	22	-11	55	2
CCC(C)(C)NC(=O)c1ccc(Sc2nncn2C)c([N+](=O)[O-])c1	-11	-1	-5	-16	29	nt	nt	nt	nt
COc1ccc(/C=C/c2nc(-c3ccccc3O)n[nH]2)cc1OC	-2	-3	-21	72*	103*	67*	1	92*	14
Cc1cc(C(=O)N2CCC2(C)C(=O)NS(=O)(=O)c2ccccc2Cl)nn1C (stereo not drawn)	nt	-5	nt	nt	nt	nt	nt	nt	nt
O=c1c2ccccc2oc2c1ccc1ccccc12	nt	nt	-35	55*	90*	23	-21	68*	-6
Cc1oc(-c2cccc3ccccc23)nc1CN1CCN(c2ncnc3ccccc23)CC1	0	-10	12	34	30	20	-10	nt	nt
O=C(NCc1cccnc1)/C(=C/c1ccc(-c2cccc(C(F)(F)F)c2)o1)NC(=O)c1ccccc1	-5	5	-18	-24	15	nt	nt	nt	nt
Cc1ccc(C(C#N)c2ccc(C(=O)c3ccc(F)cc3)cc2)cc1 (stereo not drawn)	2	2	29	33	43	1	9	nt	nt

Screening data (PubChem)
